The list is not random: actives were taken first. Their share in the collection is about 2.5%.
mABHD4 FP: inhibits mouse alpha/beta hydrolase domain 4. Q8VD66. purified mABHD4, FP-Rh probe fluorescence polarization. inhibition, % at 8.92 µM. 0.54% of 370,000 active. AID 720543;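 active = inhibition exceeding the mean over every tested compound plus 3 SD, cut at about 30% in these data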;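 also: 0% = plate median of compound wells and 100% = S159A mutant with DMSO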
Target sequence (Q8VD66 whole entry, looked up, the tested form may be a part): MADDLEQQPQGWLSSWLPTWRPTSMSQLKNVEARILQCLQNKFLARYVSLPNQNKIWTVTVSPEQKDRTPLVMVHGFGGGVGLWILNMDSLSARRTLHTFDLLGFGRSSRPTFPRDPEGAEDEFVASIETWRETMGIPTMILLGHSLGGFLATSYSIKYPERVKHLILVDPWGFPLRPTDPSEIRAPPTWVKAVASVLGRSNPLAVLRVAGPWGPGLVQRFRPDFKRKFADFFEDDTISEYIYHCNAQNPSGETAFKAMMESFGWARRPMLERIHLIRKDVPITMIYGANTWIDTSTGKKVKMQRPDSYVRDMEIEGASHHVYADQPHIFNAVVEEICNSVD
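Test system: mouse ABHD4 enzyme, wild type. Reagent: FP-Rh fluorescent activity-based probe, added after compound pre-incubation. Timing: pre-incubation 45 min, probe exposure 60 min, at 25 °C. Technique: FP readout, ex 525 nm / em 598 nm. Benchmarks: high control S159A mutant with DMSO, low control median of compound wells.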
HTRA1 inhibitor: inhibitors of human serine peptidase HTRA1; Q92743; recombinant HTRA1, FP-rhodamine activity-based probe, fluorescence polarization; inhibition, % at 5.96 µM; 0.5% of 340,000 active; AID 504803; in the data active = inhibition above about 36%;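 also: 0% = enzyme with DMSO and 100% = wells lacking enzyme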
Target sequence (Q92743 whole entry, looked up): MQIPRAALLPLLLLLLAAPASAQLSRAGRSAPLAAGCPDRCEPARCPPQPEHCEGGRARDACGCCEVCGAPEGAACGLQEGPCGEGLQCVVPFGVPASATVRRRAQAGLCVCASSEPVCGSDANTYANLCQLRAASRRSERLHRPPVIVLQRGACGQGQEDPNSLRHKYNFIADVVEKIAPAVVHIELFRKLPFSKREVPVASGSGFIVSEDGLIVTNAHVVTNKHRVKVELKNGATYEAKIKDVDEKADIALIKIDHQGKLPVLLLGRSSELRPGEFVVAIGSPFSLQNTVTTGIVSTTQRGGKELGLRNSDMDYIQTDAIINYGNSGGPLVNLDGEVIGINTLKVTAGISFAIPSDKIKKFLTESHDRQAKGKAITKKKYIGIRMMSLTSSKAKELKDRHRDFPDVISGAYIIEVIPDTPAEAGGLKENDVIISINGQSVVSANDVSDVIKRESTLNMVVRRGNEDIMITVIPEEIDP
SIAE primary: human SIAE inhibition, primary screen; Q9HAT2; 0.69% of 370,000 active; inhibition, % at 9.66 µM; SIAE FP-Rh probe binding, fluorescence polarization;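 active = inhibition above a cutoff: mean of compounds within the control limits plus 3 SD of those, cut at about 17% in these data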;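 also: 0% = plate median of compound wells and 100% = probe without SIAE protein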
TCR-CD3 inh: blocks the human TCR-CD3 interaction; TAMRA-labeled TCR probe fluorescence, biochemical; inhibition, % at 9.4 µM; 0.37% of 360,000 active; AID 651800;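 also: recombinant mutant TCR 2C K166C tagged with TAMRA read by polarization; 0% = receptor in buffer alone and 100% = receptor with positive control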
PRMT1 FP inh: inhibitors of human PRMT1. recombinant PRMT1, activity-based probe fluorescence polarization. 1.3% of 370,000 active. inhibition, % at 2.79 µM. Q99873;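 active = inhibition above about 21% made by adding two undisclosed values, limit read from the data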
BSA TAMRA ctr: BSA probe counter-screen for TCR-CD3 inhibitors | shares compounds with TCR-CD3 inh | TAMRA-labeled BSA probe fluorescence counterscreen | inhibition, % at 9.4 µM | 10% of 1,200 active; in the data active = inhibition above about 23%;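 also: 0% = buffer low control and 100% = reference high control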
TCR-CD3 inh conf: TCR-CD3 interaction inhibition, confirmation. shares compounds with TCR-CD3 inh. 48% of 1,200 active. TAMRA-labeled TCR probe fluorescence binding assay. inhibition, % at 9.4 µM. AID 652036
PRMT1 confirm: PRMT1 (human) inhibition, FP confirmation | shares compounds with PRMT1 FP inh | inhibition, % at 2.79 µM | 42% of 3,300 active | recombinant His-PRMT1, activity-based probe fluorescence polarization | AID 687036;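 active = mean inhibition across replicates above the hit cutoff derived for the earlier primary screen, cut at about 22% in these data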
mABHD4 conf: confirmation of mouse ABHD4 inhibitors; shares compounds with mABHD4 FP; purified mABHD4, FP-Rh probe fluorescence polarization; inhibition, % at 8.92 µM; 55% of 1,800 active;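 active = mean inhibition across replicates above the hit cutoff set in the primary screen, cut at about 30% in these data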;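 also: 0% = wild-type ABHD4 with DMSO and 100% = catalytically dead S159A mutant with DMSO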
SIAE confirm: confirmation of human SIAE inhibitors | inhibition, % at 9.66 µM | shares compounds with SIAE primary | SIAE FP-Rh activity-based probe, fluorescence polarization | 13% of 2,300 active;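 active = mean inhibition of the replicates above the hit cutoff set in the primary screen, cut at about 17% in these data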;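 also: 0% = SIAE with DMSO and probe and 100% = probe without SIAE; inhibitors lower polarization as more probe stays unbound to SIAE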
Numbers without * were called inactive; . = no result given; + = active, no number. Rule as the data show it, unless noted: active = inhibition above about 19%; inactive = the rest.

SMILES | mABHD4 FP | HTRA1 inhibitor | SIAE primary | TCR-CD3 inh | PRMT1 FP inh | BSA TAMRA ctr | TCR-CD3 inh conf | mABHD4 conf | SIAE confirm | others
Nc1ccc(-c2c3ccc(=O)cc-3oc3cc(O)ccc23)cc1C(=O)O | 30.2* | 28.2 | 13.2 | 37.9* | 70.5* | 49.2* | 33.6* | 39.7* | .
CC(=O)Nc1sc2c(c1-c1nc3ccccc3s1)CCOC2 | -4.6 | . | -5.2 | . | 11.8 | . | . | . | .
CN(C)C(=O)c1cccc(-c2cnc3c(NC=O)cc(-c4ccccc4N(C)C)cn23)c1 | 74.1* | . | 29.2* | 42.3* | 137.3* | 21.2 | 16.1 | 70.7* | 1.6 | PRMT1 confirm=29.1*
Nc1ccccc1N1C(=O)c2cccc3cccc(c23)C1=O | 0.6 | . | 1.4 | -0.9 | -4.1 | . | . | . | .
COc1ccc(CNC(=S)OC2CCC23CCC(c2ccccc2)CC3)cc1 (stereo unspecified) | -14.5 | . | -4.5 | . | -1.3 | . | . | . | .
CCC(CNc1cc(OC)cc2cccnc12)NC1CCCCC1 (stereo unspecified) | 88.8* | 20.9 | 47.7* | 126.1* | 32.2* | 17.1 | 13.6 | 25.8 | 12.4
COc1cccc(OCC(=O)NNC(=O)c2ccc3ccccc3c2O)c1 | 23.2 | 24.9 | 18.9* | 44.1* | 8.4 | -6.1 | 39.4* | . | -0.2
O=C(COC(=O)CSc1ccc([N+](=O)[O-])cc1)NCCc1ccccc1 | -4.5 | 1.6 | -3.3 | -3.7 | 3.0 | . | . | . | .
C/C(=N\NC(=S)NCCc1ccccc1)c1ccc(O)cc1O | 14.4 | 29.1 | 17.2* | 27.8* | 2.5 | -16.4 | 7.6 | . | 19.8*
O=C(Oc1ccc(C(=S)N2CCOCC2)cc1)c1ccc(Br)cc1 | -0.1 | 5.0 | 3.6 | 3.3 | 0.0 | . | . | . | .
Nc1cc2nc3ccccc3oc-2cc1=O | 46.7* | 29.8 | 20.1* | 22.8* | 24.4* | 1.0 | 15.3 | 28.7 | 6.9
Cc1cc2ccccc2n1CCNC(=O)c1ccc(S(=O)(=O)N2CCCCC2)cc1 | 57.8* | 27.1 | 37.4* | 62.5* | 2.6 | 4.8 | 6.4 | 192.9* | -2.8
O=[N+]([O-])c1ccc(O)c(/C=N/n2cnc3ccccc32)c1 | -1.4 | 7.4 | -9.8 | -1.1 | 3.0 | . | . | . | .
CCN(CC)S(=O)(=O)c1cccc(C(=O)N/N=C/c2ccc(O)c(O)c2O)c1 | 42.4* | 34.4 | 34.2* | 30.7* | 26.8* | -14.1 | 29.3* | 52.3* | -7.6
CN1c2ccccc2N(C)C1(C)c1ccccc1 | 8.2 | 21.3 | 11.2 | 18.4 | 7.1 | . | . | . | .
COC(=O)[C@]12C[C@H](CC(=O)N3CCCCC3)C(=O)N(Cc3ccc(Cl)cc3Cl)C1=C[C@H](C1CCCC1)O[C@@H]2C | 2.5 | . | -8.1 | . | -0.6 | . | . | . | .
CCO/C(C)=N/Oc1cccc(N(C)C)c1 | 43.1* | . | 22.9* | 25.9* | 14.8 | 10.4 | 2.5 | . | 12.3
C=CC[C@H]1c2ccccc2[C@H]2N3N=Cc4ccccc4[C@H]3[C@H](CCc3ccccc3)C(=O)N2N1C(=O)c1ccccc1 | -11.1 | . | -5.5 | . | -1.0 | . | . | . | .
COCCCN1C(=O)[C@H](CC(=O)NCc2cccc(C(F)(F)F)c2)[C@]2(C(=O)OC)CCCCC=C12 | -1.9 | . | 3.0 | . | 2.0 | . | . | . | .
COc1ccccc1NC(=S)NCCc1ccc(S(N)(=O)=O)cc1 | 2.5 | -2.5 | 1.9 | 4.8 | -5.2 | . | . | . | .
CCC(=O)NC(=S)NNC(=O)c1ccc([N+](=O)[O-])cc1 | -1.2 | 0.8 | 1.6 | 13.1 | 6.8 | . | . | . | .
COC(=O)c1ccc2c(c1)SC1=C(CCCC1=O)N2 | 35.0* | 28.0 | 19.4* | 36.9* | 25.0* | 76.3* | 57.4* | 32.1* | 22.8*
O=c1c(O)c(-c2ccc(O)c(O)c2)oc2cc(O)cc(O)c12 | 33.9* | 21.4 | 18.4* | 19.5* | 14.6 | -19.7 | 18.4 | 32.9* | 3.9
CC(C)CC(=O)N1CCN(S(=O)(=O)c2ccc(Cl)cc2)CC1 | 4.2 | -2.1 | -4.3 | 4.3 | 2.1 | . | . | . | .
O=C(Nc1cccc(F)c1)OCCCN1CCC2(CCC(c3ccccc3)CC2)C1 (stereo unspecified) | 5.9 | . | -0.3 | . | -3.3 | . | . | . | .
SMILES | mABHD4 FP | HTRA1 inhibitor | SIAE primary | TCR-CD3 inh | PRMT1 FP inh | BSA TAMRA ctr | TCR-CD3 inh conf | mABHD4 conf | SIAE confirm | others
COC(=O)C1=C(C)N(Cc2ccccc2C(F)(F)F)C(=NCc2ccc(C(F)(F)F)cc2)NC1c1cccc(Cl)c1 (stereo unspecified) | -5.5 | . | -13.6 | -4.6 | -5.2 | . | . | . | .
COc1ccccc1C(=O)NNC(=O)c1ccc2ccccc2c1O | 24.7 | 5.6 | 19.9* | 31.6* | 2.0 | 1.3 | 37.8* | . | 4.7
O=C(N/N=C\c1c(O)ccc2ccccc12)c1ccc(Cn2cccn2)o1 | 28.1 | 17.8 | 23.8* | 23.9* | 2.2 | -18.2 | 24.8* | . | 1.5
O=C(O)/C=C/C(=O)Nc1ccc(O)cc1 | 36.9* | 15.8 | 6.9 | 19.8* | 18.8 | 3.7 | 7.4 | 15.5 | .
COc1ccc(S[C@]2(C(=O)N(C)C)CC(=O)N(C(=O)Nc3ccc(C)c(Cl)c3)[C@@H]2c2ccc(OC)cc2)cc1 | -17.4 | . | -2.0 | . | 8.4 | . | . | . | .
CN(CCC#N)c1ccc(/C=C(\C#N)c2ccccn2)cc1 | 89.0* | 0.4 | -5.9 | 80.9* | 193.8* | 3.7 | 11.3 | -6.7 | . | PRMT1 confirm=-0.4
CCOC(=O)c1c(C)[nH]c(C(=O)COC(=O)c2cnccn2)c1C | 21.4 | -0.4 | 20.1* | 38.2* | -141.9 | -1.3 | 6.2 | . | -0.9
Cc1cc(-c2csc(NC(=O)C3=COCCO3)n2)c(C)n1C | 10.0 | 9.7 | 26.3* | 21.9* | 1.4 | -9.9 | -3.5 | . | -2.0
N#CCCN(CCC#N)C(=O)C1c2ccccc2Oc2ccccc21 | 103.3* | 31.1 | 66.6* | 124.3* | 48.3* | 11.4 | 8.0 | 2.5 | 2.8
COC(=O)CCCn1cc(CN2CC=CS2(=O)=O)nn1 | 6.6 | . | -1.0 | . | -0.6 | . | . | . | .
COc1ccc(C(=O)N[C@@H]2CC[C@@]34CCCN3C(=O)CCC[C@H]4[C@H]2C)cc1 | 6.7 | . | 2.4 | . | 2.0 | . | . | . | .
Cc1nn(C)c(C)c1N1C(=O)c2cccc3c(N)ccc(c23)C1=O | 42.9* | 26.8 | 28.1* | 48.7* | 180.2* | 56.5* | 46.8* | 38.5* | 20.6*
CC(=O)c1c(C)[nH]c(C(=O)OCC(=O)NCc2ccc(Cl)cc2)c1C | 12.7 | -29.1 | 23.8* | 22.8* | 168.2* | 0.5 | -0.2 | . | -6.9 | PRMT1 confirm=-2.3
COc1ccc(C2C(C(=O)N3CCN(C=O)CC3)CC(=O)N2c2ccc(OC)cc2)cc1 (stereo unspecified) | 1.7 | . | 14.5 | . | -1.8 | . | . | . | .
O=[N+]([O-])c1ccc(NN=Cc2cccc3ccccc23)cc1 | 2.1 | -0.1 | -10.1 | 7.8 | 2.8 | . | . | . | .
Cn1c(=O)c2c(-c3ccccc3)n(-c3ccc(N)cc3)cc2n(C)c1=O | 57.5* | . | 22.1* | 29.0* | 17.5 | 14.4 | 16.0 | 26.0 | 12.7
